Test: Toxicity liver stage against HepG2, at 10uM
Type: cell-based
Parameters: test concentration 10 uM, cell line HepG2-A16-CD81EGFP
Details: human, HepG2-A16-CD81EGFP cells; read-out: INHIBITION
In short: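 Uninfected HepG2-A16-CD81EGFP cells, 3 × 10^3 per well, 1536-well, plated on prespotted compound at 10 μM final, parasite-free screening media added to match infected plates; puromycin 10 μM positive, DMSO 0.5% negative; run in parallel with 48 h PbLuc assay at 37 °C, 5% CO2; viability by CellTiter-Glo luminescence, normalized to controls.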

Row | SMILES | cytotoxicity at 10 µM [%]
1 | COCCO[C@H]1COCCN(Cc2ccc(OC)cc2)C1 | 9.71
2 | CC(C)NC(=O)CN1CCCNCC1 | -0.616
3 | Cn1ccnc1SC1CCc2ccccc2NC1=O (stereo unspecified) | -8.75
4 | Cc1ccc(C(=O)Nc2nnc(C3CC3)s2)c(-n2cnnn2)c1C | 12.3
5 | O=C(CSC1=NS(=O)(=O)c2cc(F)ccc2N1)Nc1ccc(Cl)cc1 | 8.93
6 | COC1(CNC(=O)CCCc2ccccc2)CCSC1 (stereo unspecified) | 4.68
7 | O=C(NCCn1nc(-n2cncn2)ccc1=O)c1ccccc1Br | -2.02
8 | Cc1cccc(CN2CCC3(CCC(C(=O)N(C)C)O3)CC2)n1 (stereo unspecified) | 3.14
9 | CCS(=O)(=O)N1CCCC2(CCCN2C(=O)c2cscn2)C1 (stereo unspecified) | 8.25
10 | Cn1ccnc1C(=O)NCc1cc(=O)n2c(n1)CN(CC1CC1)CCC2 | 13.8
11 | O=C(c1ccsc1)N1CCc2onc(CN3CCOCC3)c2C1 | 5.07
12 | CCOCC(=O)N1CC[C@H]2OCC[C@@H](c3nnc(C)o3)[C@H]2C1 | 12
13 | COc1cc(OC)cc(C2SCC(=O)Nc3ccsc32)c1 (stereo unspecified) | -1.16
14 | CCOC(=O)c1s/c(=N\C(=O)COc2cnc(C)cc2O)[nH]c1C | 5.56
15 | COc1ccc(C)cc1-c1[nH]c2ccccc2c1C(=O)O | 0.806
16 | COCCn1ccc(=O)c(OCC(=O)Nc2cccc(C(C)=O)c2)c1C | 4.31
17 | COc1cc(C2CC(=O)Oc3cc(C)[nH]c(=O)c32)ccc1OC(F)F (stereo unspecified) | 7.34
18 | CNc1nc2c(s1)C(c1c(F)cccc1Cl)CC(=O)N2 (stereo unspecified) | -14.7
19 | CCC(C)c1noc(C2CCN(C(=O)c3cccnc3)CC2)n1 (stereo unspecified) | -10.7
20 | CC(C)(C)C(=O)N1CCCC1c1cc(CO)[nH]n1 (stereo unspecified) | 1.61
21 | CCS(=O)(=O)N1C[C@@H](c2cc(O)nc(C)n2)[C@H](c2ccccc2F)C1 | 7.17
22 | Cc1nn(C)c(C)c1-c1ccc(=O)n(C(C)C(=O)NC(C)(C)C)n1 (stereo unspecified) | 5.75
23 | CC(=O)N1CCC1c1cc(N2CC(O)C2)nc(C)n1 (stereo unspecified) | 5.76

Row | SMILES | cytotoxicity at 10 µM [%]
24 | O=C1CN(C(=O)C2CN(c3cccc(Cl)c3)CCO2)CCN1 (stereo unspecified) | -1.77
25 | O=C1NC2(CCN(CC(=O)N3CCOCC3)CC2)Nc2ccccc21 | -1.71
26 | COCCC(=O)N1C[C@@H](c2cccc(OC)c2)[C@@]2(CCCCC(=O)N2)C1 | 9.47
27 | CCCn1cc(S(=O)(=O)N(C)Cc2nonc2C)c(C)n1 | 12.7
28 | CC(=O)N1C[C@H]2CCCN(S(=O)(=O)c3ccc(Cl)s3)[C@H]2C1 | -2.32
29 | Cc1n[nH]c(C)c1CCC(=O)NCC1(O)CCN(c2ccccn2)C1 (stereo unspecified) | -1.08
30 | c1ccc2ncc(CC3CNCCOC3)cc2c1 (stereo unspecified) | -3.93
31 | COc1ncc(CN2CCCC2c2[nH]ncc2C(=O)N(C)C)cn1 (stereo unspecified) | -0.116
32 | CNC(=O)C1(C)CN(Cc2cn(C)c3ccc(F)cc23)CCO1 (stereo unspecified) | 0.187
33 | O=C(NCCc1ccccc1)C1CCN(C(=O)Cn2cncn2)C1 (stereo unspecified) | 2.55
34 | Cn1cc(C(=O)N2CCCC(Cc3cncc4ccccc34)C2)cn1 (stereo unspecified) | -13.2
35 | O=C(O)COCC(=O)NC1CC2(CCCCC2)Oc2ccccc21 (stereo unspecified) | -28.5
36 | CNC(=O)C1(c2cnccn2)CCCN1C(=O)c1ccc(F)cc1 (stereo unspecified) | 0.918
37 | CC(C)(C)c1nnc(NCc2ccc(F)cc2)o1 | 6.88
38 | CCn1cnnc1CNC(=O)NCC(O)c1ccc(OC)cc1 (stereo unspecified) | 5.66
39 | Cc1ccc(S(N)(=O)=O)cc1C(=O)NC1CCCN(C)C1 (stereo unspecified) | -1.96
40 | CCOCCN1CCN(c2ncccc2C#N)CC1CC (stereo unspecified) | 5.94
41 | COC(=O)c1ccc(S(=O)(=O)N2CCCn3ncnc32)s1 | 19.8
42 | Cc1cc(C2CCCN(C(=O)COc3cccc(F)c3)C2)n[nH]1 (stereo unspecified) | 5.95
43 | NC(=O)C1CCN(C(=O)CSC2CCCc3ccccc32)CC1 (stereo unspecified) | 1.4
44 | CC(CS(C)(=O)=O)N(C(=O)Nc1cc(F)ccc1Cl)C1CC1 (stereo unspecified) | -4.15
45 | CNC(=O)C1CCCCN1C(=O)c1cn(CCOC)c2ccccc12 (stereo unspecified) | -0.408
46 | CCOc1cncc(N2CCN(c3ccccc3F)CC2)n1 | -0.0195

Row | SMILES | cytotoxicity at 10 µM [%]
47 | COc1ccc(S(=O)(=O)NCCC(=O)NCc2ccoc2)cc1OC | 10.8
48 | Cc1ccc(C2COCCN2C(=O)c2ccsc2)o1 (stereo unspecified) | -2.55
49 | Cc1c(CC(=O)N2CCSCC2)nnn1-c1cccc(Cl)c1 | -3.89
50 | CC(C)CN1CCN(C(=O)c2cc(=O)c3ccccc3[nH]2)CC1 | -4.92
51 | CC(NC(=O)Cn1cc(C(N)=O)c(-c2ccccc2)n1)C1CC1 (stereo unspecified) | -7.9
52 | Cc1nnc2ccc(NCC3(N4CCCCC4)CCOCC3)nn12 | -3.59
53 | Cc1ccc(-c2ncc(CN3CCOC(c4ccco4)C3)s2)o1 (stereo unspecified) | 4.37
54 | Cc1cc(OC(F)F)c(C(=O)N2CC[C@H](O)C2)s1 | 9.67
55 | Cc1cc(Br)ccc1C(=O)Nc1c(C(N)=O)n[nH]c1C | -2.58
56 | CC(C)(C)CNC(=O)CNC(=O)C1CC1 | -1.15
57 | Cc1nc2c(s1)C(N(C)C(=O)NCCCC(C)(C)CO)CCC2 (stereo unspecified) | -3.43
58 | O=C(CCOCC(F)(F)F)NS(=O)(=O)c1cccnc1 | 0.946
59 | COCCN1CCC(CNC(=O)C2(S(C)(=O)=O)CCCC2)CC1 | -9.61
60 | CC(C)(C)C(=O)NS(=O)(=O)c1ccc(C#N)c(C(F)(F)F)c1 | 1.38
61 | c1ccc(NCc2ccsc2)c(Cn2cncn2)c1 | 1.42
62 | CCCc1nc(C[S+]([O-])Cc2cn3cccc(C)c3n2)no1 (stereo unspecified) | 2.48
63 | Cc1ccc(CNC2CCN(CCc3ccncc3)CC2)s1 | -13.9
64 | CC(Sc1nnnn1C1CCOCC1)C(=O)NC1CCCCC1 (stereo unspecified) | 18.3
65 | CCS(=O)(=O)N1CCc2c(cccc2NC(=O)NCCOC)C1 | 2.17
66 | Cc1nc(CN2CCCC(N(C)CCc3cccs3)C2)no1 (stereo unspecified) | -21.8
67 | O=C1[C@H]2CN(S(=O)(=O)C3CC3)C[C@H]2CN1CC1CC1 | 1.8
68 | CCC[C@@H]1CN(S(=O)(=O)c2ccc3[nH]c(=O)[nH]c3c2)C[C@H]1NC(C)=O | -7.19
69 | Cc1cc2ccccc2n1CCC(=O)NCCN(C)S(C)(=O)=O | 5.56

Row | SMILES | cytotoxicity at 10 µM [%]
70 | Cc1cc2c(=O)n(CCOCCO)cnc2s1 | 8.72
71 | Cc1nc(-c2cccc(N3CCC(NC4CCSC4)CC3)c2)cs1 (stereo unspecified) | 2.86
72 | CCc1nn(C)c(Cl)c1CN1CCC(c2cc(O)nc(C)n2)CC1 | -9.74
73 | COc1ccc(-c2cccc(-c3ccn(CC4COCCO4)n3)c2)nn1 (stereo unspecified) | -7.78
74 | CCCC(=O)N1CCC(N2CC[C@@](O)(CCOC)[C@H](C)C2)CC1 | -3.58
75 | CC[C@H]1COCCN1C(=O)c1ccc(OC)c(N2CCOCC2)c1 | 3.89
76 | OCCN(Cc1ccccc1)Cc1ccsc1 | 4.7
77 | CCn1c(Cn2cncn2)nnc1C1CCN(Cc2ccccn2)CC1 | 9.78
78 | CN(C)Cc1nnc(C(=O)N(C)Cc2ccc(C(F)(F)F)cc2)o1 | -6.72
79 | CC(CN1CC[C@@H]2CCCC[C@@H]2C1)n1cnc2ccccc21 (stereo partly specified) | 7.16
80 | CCOC(=O)N1CCN(C(=O)C(C)n2ccnc2C(C)C)CC1 (stereo unspecified) | -9.28
81 | COc1ccc(CN2C[C@@H](CN(C)C)[C@@H](CO)C2)cc1OC | -1.19
82 | CCCc1cncnc1N1CCC2(CCC(=O)N(C3CCCC3)C2)CC1 | 2.61
83 | Cc1ccc(C2(CN3CCCC3)CCNCC2)nc1 | -12.8
84 | CCOCC(O)CN1CCN(C(=O)c2cc(F)cc(F)c2)CC1 (stereo unspecified) | 8.1
85 | Cc1ccc(N(CCC#N)C(=O)CN2CCCC2c2ccsc2)cc1 (stereo unspecified) | -9.01
86 | Fc1ccc(-c2nc(CNCCn3cccn3)cs2)cc1 | -11.2
87 | Cc1cccc(C(=O)NC(C)CN2CCCC2=O)n1 (stereo unspecified) | -9.51
88 | CC(C)NC(=O)NCc1ccc(C(=O)NC(C)Cn2cccn2)cc1 (stereo unspecified) | -1.46
89 | O=C(CCn1cncn1)NCC(c1ccco1)N1CCCCC1 (stereo unspecified) | -2.97
90 | O=C(c1cc(F)ccc1F)C1CCN(C(=O)c2cnccn2)CC1 | -27.2
91 | CNc1cc2c(nn1)CCN(C(=O)c1coc(Br)c1)C2 | -13.6
92 | COc1c(CNCC(O)c2ccccc2)c(C(C)C)nn1C (stereo unspecified) | -16.5

Row | SMILES | cytotoxicity at 10 µM [%]
93 | Cc1cc(NC(=O)CN2CCn3c(nnc3C3CC3)C2)no1 | -7.32
94 | Cc1n[nH]c(=O)c2c(NC(=O)CN3CCC(C)CC3)oc(C)c12 | -1.5
95 | Cc1ncc2c(n1)CN(CCCc1nc3ccccc3o1)CC2 | 6.81
96 | O=C(c1cccc(CNCC2CNc3ccnn3C2)c1)N1CCCC1 (stereo unspecified) | 6.26
97 | CCn1cc(NC(=O)NCC(O)CN2CCCCC2)cn1 (stereo unspecified) | 3.75
98 | Cc1ccc(CN2CCC3(CC2)NC(=O)CC3c2ccccc2)s1 (stereo unspecified) | -1.39
99 | CC(=O)N1CCN(Cc2ccc(C)o2)CC2(CC(=O)N(C)C2)C1 (stereo unspecified) | -2.01
100 | Fc1ccc(CN2CCC(c3n[nH]c4ncccc34)CC2)cc1F | 9.12
101 | CN1CCc2c(C#N)c(NCCCN3CCOCC3)n3cnnc3c2C1 | -7.14
102 | O=C1[C@H]2CN(Cc3ccoc3)C[C@H]2CN1CCN1CCCC1 | 1.05
103 | Cc1ccc(CN2CCc3nnc(CN4CCCC4=O)n3CC2)o1 | -4.28
104 | CC(C)CN1CC[C@@H]2[C@@H]1CCN2C(=O)N(C)C | -0.88
105 | CC1c2ncc(CNC(=O)C3CC3)n2CCN1CC1CCC1 (stereo unspecified) | -3.15
106 | CS(=O)(=O)N1CCOCC2(CN(Cc3ccco3)CCO2)C1 (stereo unspecified) | -5.04
107 | Cc1ccc(N2CC[C@H]3O[C@@H](C(=O)N4CCCCO4)CC[C@H]32)nn1 | 5.37
108 | CCS(=O)(=O)N1CCc2onc(COc3ccccn3)c2C1 | -4.72
109 | O=C(NCCn1nc(C2CCNC2)c2cccnc21)c1ccccn1 (stereo unspecified) | -25.7
110 | COc1ccc(-n2cc3[nH]c(=O)[nH]n3c2=O)cc1 | -0.106
111 | Cn1cc(C(=O)N2C[C@H]3CC(Oc4ccccc4)C[C@H]3C2)cn1 (stereo partly specified) | 3.6

From ChEMBL document CHEMBL4513216, “Probing the Open Global Health Chemical Diversity Library for Multistage-Active Starting Points for Next-Generation Antimalarials” (ACS Infect Dis, 2020)
